Assay results published in publication PMC7992179 (ACS Omega, 2021).
“And” between values parts separate entries of the source, which are not always exact repeats. Identical values can stand only once.

Columns and labels:
[1] = test system: PTZ-induced convulsions; experiment: PTZ-induced convulsions in mice; format: in vivo; conditions: for average duration of seizure / latency time / seizure score / mortality: 5 mg/kg i.p., PTZ 70 mg/kg i.p., n = 10; for average duration of seizure / latency time / seizure score: mean ± SEM; for enhancement of latency time of PTZ-induced seizures compared with the standard LTG drug: vs LTG
Procedure, shortened: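 Overnight-fasted albino mice (n = 10 per group) received test compound at 5 mg/kg i.p., suspended in carboxymethylcellulose and sonicated. Controls were vehicle, PTZ alone and lamotrigine (dose-finding at 1–5 mg/kg). Clonic seizures were induced with PTZ 70 mg/kg i.p. Recorded: latency, convulsion duration, number of convulsions, protection, and a 0–6 seizure score (6 = death). Mean ± SEM; one-way ANOVA with Dunnett's test versus the PTZ group.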

[2] = test system: MCF-7 cell line; experiment: MTT cytotoxicity assay in MCF-7 cells; format: cell-based, human; conditions: for % inhibition/stimulation: conc. 30 μM
Procedure, shortened: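 MCF-7 cells grown in Eagle's MEM with 10% FBS, 1% penicillin/streptomycin, 0.1 mM non-essential amino acids, 10 μg/mL insulin and 1 mM sodium pyruvate at 37 °C, 5% CO2. Trypsin/EDTA-harvested cells were seeded at 6 × 10^4 cells/mL and incubated overnight. Test compound (1–30 μM, or a fixed 30 μM screen against doxorubicin) was applied for 48 h. MTT 0.5 mg/mL for 4 h, DMSO, A570; % inhibition and IC50.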

[3] = test system: motor coordination on rotating rod; experiment: Neurotoxicity / minimal motor impairment, rotating rod; format: in vivo; conditions: rod observed 5 min, mean ± SEM, 10 mice
Procedure, shortened: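 White albino mice of either sex, 8–10 weeks, 25–35 g, were trained on a rotating rod (2.5 cm diameter, 25 cm high). After i.p. dosing (10, 30 or 50 mg/kg), motor coordination was scored over 5 min at 30 min and 4 h. Neurotoxicity meant failure to stay on the rod for 1 min. 10 mice per group; mean ± SEM.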

| Compound | average duration of seizure [1] [s] | latency time [1] [s] | seizure score [1] [counts] | mortality [1] [counts] | enhancement of latency time of PTZ-induced seizures compared with the standard LTG drug ([1]; 5 mg/kg) [%] | IC50 ± SD ([2]; MCF-7, 1–30 μM, 48 h, MTT) | % inhibition/stimulation ([2]; 48 h, MTT) [%] | time on Rod ([3]; dose 10 mg/kg i.p.) [s] | time on Rod ([3]; dose 30 mg/kg i.p.) [s] | time on Rod ([3]; dose 50 mg/kg i.p.) [s] | protection against PTZ-induced convulsions ([1]; dose of 5 mg/kg) [%] | IC50 ([2]; read-out: IC50 ± SD, MCF-7, 1–30 μM, 48 h, MTT) [µM] | time on Rod ([3]; dose 50 mg/kg i.p., 50 mg/kg) | latency time ([1]; listed as LTG control) [s] | decrease in the time duration of convulsions as compared to PTZ (negative control) ([1]; 5 mg/kg, vs PTZ negative control) [%] | mice protected from clonic convulsions ([1]; LTG monotherapy 5 mg/kg) [%] | highest nonprotective dose in the PTZ model ([1]; monotherapy, doses 1-5 mg/kg tested against clonic convulsions) [mg/kg] | time on Rod ([3]; dose 10 mg/kg i.p., 10 mg/kg) [s] | time on Rod ([3]; dose 30 mg/kg i.p., 30 mg/kg) [s] | inhibition at 30 µM ([2]; Homo sapiens, MCF7, 48 h, read-out: % inhibition/stimulation) [%] |
| --- | --- | --- | --- | --- | --- | --- | --- | --- | --- | --- | --- | --- | --- | --- | --- | --- | --- | --- | --- | --- |
| 2,2′-{[6-(2,3-Dichlorophenyl)-1,2,4-Triazine-3,5-Diyl]bis[azanylylidene(E)methanylylidene]}diphenol Zinc Chloride Coordinate Complex [4b] | 81.5 ± 2.1 | 240.0 ± 10.3 | 10.0 ± 6.5 | 0.0 | 13 | inactive | 0.00 | 105.0 ± 98.5 | 80.6 ± 78.6 | 54.26 ± 42.3 | – | – | – | – | – | – | – | – | – | – |
| 2,2′-{[6-(2,3-Dichlorophenyl)-1,2,4-triazine-3,5-diyl]bis[azanylylidene(E)methanylylidene]}diphenol Copper Acetate Coordinate Complex [5b] | 97.5 ± 28.3 | 250.0 ± 88.3 | 11.0 ± 2.4 | 1 | 18 | inactive | 0.00 | 116.7 ± 94.3 | 100.0 ± 86.3 | 75.83 ± 54.3 | 90 | – | – | – | – | – | – | – | – | – |
| 2,2′-{[6-(2,3-Dichlorophenyl)-1,2,4-triazine-3,5-diyl]bis[azanylylidene(E)methanylylidene]}diphenol Dibutyl Tin Dichloride Coordinate Complex [7b] | 99 ± 7.1 | 190.0 ± 70.1 | 12.0 ± 1.5 | 0.0 | – | inactive | 0.00 | 80.0 ± 27.6 | 68.9 ± 25.7 | 45.64 ± 19.3 | – | – | – | – | – | – | – | – | – | – |
| 2,2′-{[6-(2,3-Dichlorophenyl)-1,2,4-triazine-3,5-diyl]bis[azanylylidene(E)methanylylidene]}diphenol Silver Nitrate Coordinate Complex [6b] | 95 ± 10.5 | 330.0 ± 67.8 | 12.0 ± 1.8 | 0.0 | 56 | – | 101.2 | 153.3 ± 92.7 | 146.3 ± 90.9 | 130.0 ± 91.7 | – | 11.9 ± 0.27 | – | – | – | – | – | – | – | – |
| 4-{[(3-{(E)-[(4-Hydroxy-3-methoxyphenyl)methylidene]amino}-6-(2,3-dichlorophenyl)-1,2,4-triazin-5-yl)imino]methyl}-2-methoxyphenol Copper Acetate Coordinate Complex [5c] | 115 ± 10.0 | 230.0 ± 70.1 | 10.0 ± 2.6 | 0.0 | 8 | inactive | 0.00 | 121.7 ± 98.3 | 90.0 ± 85.6 | 75.64 ± 52.7 | – | – | – | – | – | – | – | – | – | – |
| 4-{[(3-{(E)-[(4-Hydroxy-3-methoxyphenyl)methylidene]amino}-6-(2,3-dichlorophenyl)-1,2,4-triazin-5-yl)imino]methyl}-2-methoxyphenol Dibutyl Tin Dichloride Coordinate Complex [7c] | 125 ± 15.3 | 160.0 ± 49.0 | 11.0 ± 1.6 | 0.0 | – | inactive | 0.00 | 190.0 ± 74.6 | 167.4 ± 89.8 | – | – | – | 140.5 ± 94.9 s and 140.5 ± 94.0 s | – | – | – | – | – | – | – |
| 4-{[(3-{(E)-[(4-Hydroxy-3-methoxyphenyl)methylidene]amino}-6-(2,3-dichlorophenyl)-1,2,4-triazin-5-yl)imino]methyl}-2-methoxyphenol Zinc Chloride Coordinate Complex [4c] | 81.5 ± 1.5 | 250.0 ± 10.3 | 14.0 ± 3.7 | 0.0 | 18 | inactive | 0.00 | 80.0 ± 75.3 | 50.6 ± 42.5 | 30.65 ± 25.7 | – | – | – | – | – | – | – | – | – | – |
| Oc1ccccc1/C=N/c1nnc(-c2cccc(Cl)c2Cl)c(/N=C/c2ccccc2O)n1 [3b, 2,2′-{[6-(2,3-Dichlorophenyl)-1,2,4-triazine-3,5-diyl]bis[azanylylidene(E)methanylylidene]}diphenol] | – | – | – | – | – | – | – | 110.8 ± 98.6 | 90.5 ± 82.3 | 65.97 ± 54.9 | – | – | – | – | – | – | – | – | – | – |
| COc1cc(C=Nc2nc(/N=C/c3ccc(O)c(OC)c3)nnc2-c2cccc(Cl)c2Cl)ccc1O [3c, 4-{[(3-{(E)-[(4-Hydroxy-3-methoxyphenyl)methylidene]amino}-6-(2,3-dichlorophenyl)-1,2,4-triazin-5-yl)imino]methyl}-2-methoxyphenol] | – | – | – | – | – | – | – | 140.7 ± 92.4 | 126.4 ± 88.0 | 100.0 ± 82.3 | – | – | – | – | – | – | – | – | – | – |
| Nc1nnc(-c2cccc(Cl)c2Cl)c(N)n1 [LTG, 3,5-diamino-6-(2,3-dichlorophenyl)-1,2,4-triazine, reference compound] | 90 ± 3.5 | ~212 | 11.0 ± 2.3 | 0.0 | – | – | – | 290.0 ± 16.7 | 245.8 ± 15.4 | 200.7 ± 13.7 | – | – | – | 211.7 ± 98.1 | 42 | 6 | 5 | – | – | – |
| C1CCc2nnnn2CC1 [PTZ, pentylenetetrazole, reference compound] | – | – | – | – | – | – | – | – | – | – | – | – | 7.7 ± 2.4 s | – | – | – | – | 16.67 ± 8.165 | 10.46 ± 1.654 | – |
| COc1cccc2c1C(=O)c1c(O)c3c(c(O)c1C2=O)C[C@@](O)(C(=O)CO)C[C@@H]3O[C@H]1C[C@H](N)[C@H](O)[C@H](C)O1 [doxorubicin (DOX), doxorubicin, reference compound] | – | – | – | – | – | – | – | – | – | – | – | – | – | – | – | – | – | – | – | 101 |
| (1E,2Z)-N-[6-(2,3-Dichlorophenyl)-5-{(E)-[(2E)-3-phenylprop-2-en-1-ylidene]amino}-1,2,4-triazin-3-yl]prop-2-en-1-imine Copper Acetate Coordinate Complex [5a] | 81.5 ± 2.1 | 170.0 ± 45.2 | 11.0 ± 1.9 | 0.0 | – | inactive | 0.00 | 76.7 ± 19.7 | 55.9 ± 12.9 | 40.9 ± 10.7 | – | – | – | – | – | – | – | – | – | – |
